Source: ChEMBL document CHEMBL1129310, “(Aminoalkyl)indole isothiocyanates as potential electrophilic affinity ligands for the brain cannabinoid receptor” (J Med Chem, 1996)

What was measured:
[1] = target: T1, Cannabinoid receptor 1 (Rattus norvegicus, UniProt P20272); assay: Binding affinity against brain cannabinoid receptor 1 using [3H]CP-55940 as radioligand at 0.25 nM concentration
In short: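 Rat brain P2 membranes (30 µg protein) were suspended in 20 mM potassium diethylmalonate pH 7.5 with 2.25 mM MgCl2 and 0.025% β-cyclodextrin, then incubated with [3H]CP-55940 for 1 h at 30 °C. Compounds came from DMSO stocks diluted through β-cyclodextrin. The reaction was stopped with BSA and glass-fibre filtration. Nonspecific binding was defined with 0.1 µM desacetyllevonantradol. Displacement curves were fitted by nonlinear regression, triplicate points.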

[2] = target: T1, Cannabinoid receptor 1; assay: Binding affinity against brain Cannabinoid receptor 1 using [3H]CP-55940 as radioligand at 1.1 nM concentration

T1 sequence (P20272 whole entry): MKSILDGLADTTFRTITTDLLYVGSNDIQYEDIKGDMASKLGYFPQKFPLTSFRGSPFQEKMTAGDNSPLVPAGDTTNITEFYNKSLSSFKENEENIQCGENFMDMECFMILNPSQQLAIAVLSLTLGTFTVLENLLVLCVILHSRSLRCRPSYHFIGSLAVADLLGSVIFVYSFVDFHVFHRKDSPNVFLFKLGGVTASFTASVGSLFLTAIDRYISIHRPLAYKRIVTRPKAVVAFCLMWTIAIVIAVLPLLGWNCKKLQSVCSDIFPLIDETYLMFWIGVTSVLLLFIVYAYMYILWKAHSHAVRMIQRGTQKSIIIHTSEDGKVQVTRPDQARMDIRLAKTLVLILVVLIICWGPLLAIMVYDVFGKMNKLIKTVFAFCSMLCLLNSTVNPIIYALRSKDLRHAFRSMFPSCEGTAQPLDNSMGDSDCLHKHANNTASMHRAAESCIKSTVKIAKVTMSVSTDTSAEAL

`O=C(c1cccc2ccccc12)c1cn(CCN2CCOCC2)c2ccccc12` showed an IC50 [1] of 46 nM.

With `O=C(c1cccc2cc(N=C=S)ccc12)c1cn(CCN2CCOCC2)c2ccccc12` the IC50 [1] was 530 nM.

Molecule `Cc1c(C(=O)c2ccc(N=C=S)c3ccccc23)c2ccccc2n1CCN1CCOCC1` has an IC50 [2] of 690 nM.

For `O=C(c1ccc(N=C=S)c2ccccc12)c1cn(CCN2CCOCC2)c2ccccc12`, the IC50 [1] was 440 nM.

`O=C(c1cc(N=C=S)cc2ccccc12)c1cn(CCN2CCOCC2)c2ccccc12` was tested, and the IC50 [1] was 920 nM.

In the case of `O=C(c1cccc2ccccc12)c1cn(CCN2CCOCC2)c2cc(N=C=S)ccc12`, the IC50 [1] is reported as 160 nM.
